Reference: paper PMC3101112 (Cancer Management and Research, 2011)
Several values for one entry are separate records, joined by “and”; a condition that tells them apart may be missing. Equal entries are not always repeated. Where two headings read alike, the source gives them in different places.

Columns and labels:
EPHA5 = EPHA5 (Homo sapiens, UniProt P54756); experiment: Biochemical inhibition profile, EPHA5; settings: read-out: Biochemical Inhibition Profile IC50, EPHA5
RAF = experiment: Biochemical inhibition profile, RAF; parameters: species or system Human; settings: read-out: Biochemical Inhibition Profile IC50, RAF
EPHB1 = EPHB1 (Homo sapiens, UniProt P54762); experiment: Biochemical inhibition profile, EPHB1; settings: read-out: Biochemical Inhibition Profile IC50, EPHB1
KDR = KDR (Homo sapiens, UniProt P35968); experiment: Biochemical inhibition profile, KDR; settings: read-out: Biochemical Inhibition Profile IC50, KDR
EPHA1 = EPHA1 (Homo sapiens, UniProt P21709); experiment: Biochemical inhibition profile, EPHA1; settings: read-out: Biochemical Inhibition Profile IC50, EPHA1
[1] = tested on: CYP3A4, CYP2D6, and CYP2C9; experiment: Drug-drug interaction cocktail; type: in vivo, human; settings: AML patients, cocktail before and after multiple doses of 50 mg/day
How it was run: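 The probe cocktail was midazolam 0.2 mg (CYP3A4), dextromethorphan 30 mg (CYP2D6) and tolbutamide 500 mg (CYP2C9), given after a two-hour fast. It was dosed ~7 days before the single test-compound dose and again after two or four weeks of daily 50 mg oral test compound. Probe plasma concentration–time profiles were compared before and after treatment.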

[2] = Plasma pharmacokinetics in patients with relapsed AML; type: in vivo, human
How it was run: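 Relapsed AML patients got 50 mg test compound orally after an ~8 h fast, without the probe cocktail. Plasma was sampled over 48 h after a single dose and over 12 h after one week of once-daily dosing. Tmax, Cmax, AUC and oral clearance came from noncompartmental analysis.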

FLT4 = FLT4 (Homo sapiens, UniProt P35916); experiment: Biochemical inhibition profile, FLT4; settings: read-out: Biochemical Inhibition Profile IC50, FLT4
[3] = tested on: MV4-11 cells containing the FLT3-ITD mutation; settings: animals; cited from earlier work
PDGF-Rb = PDGF-Rb (Homo sapiens, UniProt P09619); experiment: Biochemical inhibition profile, PDGF-Rb; settings: read-out: Biochemical Inhibition Profile IC50, PDGF-Rb
TIE2 = TIE2 (Homo sapiens, UniProt Q02763); experiment: Cell-based target inhibition assay, CHO - Clone113, pTIE2; settings: read-out: Cell-Based Target Inhibition Assays IC50, pTIE2 pY99, stable over-expression of TIE2
[4] = tested on: human ether-à-go-go-related gene (hERG); settings: read-out: hERG IC50; ref data on file, Eli Lilly and Company; cited from earlier work
MV4-11 = experiment: cells; type: cell-based; settings: read-out: Cell-Based Antiproliferation Assay IC50; MV4-11; constitutively active (FLT3 ITD Mutation D835)
EPHB4 [5] = target: T1, EPHB4 (Homo sapiens, UniProt P54760); settings: read-out: Biochemical Inhibition Profile IC50, EPHB4
[6] = QTc assessment in patients with relapsed AML; type: in vivo, human; settings: after the single-dose administration, 48-hour follow-up
How it was run: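 QTc was corrected by both Bazett and Fridericia formulas and compared with baseline across the 48 h after a single 50 mg oral dose. QTc was set against test-compound plasma concentration. Grade 3 was defined as >500 msec or a rise of >60 msec from baseline, confirmed by 12-lead ECG.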

[7] = also reversible lymphoid necrosis of Peyer's patches, skin depigmentation or whitening of the hair; cited from earlier work
VEGF-R3 = VEGF-R3 (Homo sapiens, UniProt P35916); experiment: Biochemical inhibition profile, VEGF-R3; settings: read-out: Biochemical Inhibition Profile IC50, VEGF-R3
EPHB4 [8] = target: T1, EPHB4; settings: read-out: Cell-Based Target Inhibition Assays IC50, pEphB4 Y590/Y596; HEK293-Clone 25; stable over-expression of EphB4
[9] = tested on: pERK T202Y204 in HUVEC (with BSA); experiment: Cell-based target inhibition assay, HUVEC, VEGF, pERK with BSA; parameters: species or system human; settings: read-out: Cell-Based Target Inhibition Assays IC50, pERK T202Y204 (with BSA), activator VEGF, with BSA
EPHA4 = EPHA4 (Homo sapiens, UniProt P54764); experiment: Biochemical inhibition profile, EPHA4; settings: read-out: Biochemical Inhibition Profile IC50, EPHA4
cKIT = cKIT (Homo sapiens, UniProt P10721); experiment: Biochemical inhibition profile, cKIT; settings: read-out: Biochemical Inhibition Profile IC50, cKIT
[10] = AML patients, single and multiple oral doses 50 mg
[11] = Visit 0, single oral dose 50 mg, Max of N 5
[12] = Visit 0, single oral dose 50 mg, Min of N 5
[13] = Visit 0, single oral dose 50 mg, individual subjects (AML patients)
[14] = Visit 1, multiple oral doses 50 mg once daily, Max of N 5
[15] = Visit 1, multiple oral doses 50 mg once daily, Min of N 5
[16] = Visit 2, after multiple oral doses 50 mg, Max of N 2
[17] = Visit 2, after multiple oral doses 50 mg, Min of N 2

T1 sequence (P54760 16-987): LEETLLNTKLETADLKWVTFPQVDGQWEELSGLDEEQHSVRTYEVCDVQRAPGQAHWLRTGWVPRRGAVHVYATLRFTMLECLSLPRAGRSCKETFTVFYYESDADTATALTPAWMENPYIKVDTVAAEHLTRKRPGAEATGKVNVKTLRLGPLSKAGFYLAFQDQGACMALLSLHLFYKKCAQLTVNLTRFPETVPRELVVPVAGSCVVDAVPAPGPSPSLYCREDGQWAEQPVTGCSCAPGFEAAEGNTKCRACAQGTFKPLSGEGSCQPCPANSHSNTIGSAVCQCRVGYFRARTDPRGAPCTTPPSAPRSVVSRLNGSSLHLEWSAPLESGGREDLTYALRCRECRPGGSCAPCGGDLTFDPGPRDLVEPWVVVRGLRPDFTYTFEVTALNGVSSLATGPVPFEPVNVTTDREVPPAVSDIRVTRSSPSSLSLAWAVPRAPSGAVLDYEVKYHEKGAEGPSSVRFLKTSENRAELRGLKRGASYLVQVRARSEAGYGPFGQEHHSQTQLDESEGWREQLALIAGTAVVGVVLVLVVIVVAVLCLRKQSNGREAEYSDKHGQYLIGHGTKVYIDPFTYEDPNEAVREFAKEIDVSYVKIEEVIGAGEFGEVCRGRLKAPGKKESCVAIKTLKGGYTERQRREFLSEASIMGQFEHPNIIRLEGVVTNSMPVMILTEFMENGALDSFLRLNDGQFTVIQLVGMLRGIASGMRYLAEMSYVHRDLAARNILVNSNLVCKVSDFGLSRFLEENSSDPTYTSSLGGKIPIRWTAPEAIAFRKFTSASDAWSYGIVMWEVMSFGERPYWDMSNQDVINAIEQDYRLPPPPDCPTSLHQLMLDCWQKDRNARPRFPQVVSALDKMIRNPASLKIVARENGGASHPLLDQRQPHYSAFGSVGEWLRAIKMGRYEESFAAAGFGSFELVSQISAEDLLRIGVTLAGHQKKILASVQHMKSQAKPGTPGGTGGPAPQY
Chain of EPHA4 (P54764 20-986): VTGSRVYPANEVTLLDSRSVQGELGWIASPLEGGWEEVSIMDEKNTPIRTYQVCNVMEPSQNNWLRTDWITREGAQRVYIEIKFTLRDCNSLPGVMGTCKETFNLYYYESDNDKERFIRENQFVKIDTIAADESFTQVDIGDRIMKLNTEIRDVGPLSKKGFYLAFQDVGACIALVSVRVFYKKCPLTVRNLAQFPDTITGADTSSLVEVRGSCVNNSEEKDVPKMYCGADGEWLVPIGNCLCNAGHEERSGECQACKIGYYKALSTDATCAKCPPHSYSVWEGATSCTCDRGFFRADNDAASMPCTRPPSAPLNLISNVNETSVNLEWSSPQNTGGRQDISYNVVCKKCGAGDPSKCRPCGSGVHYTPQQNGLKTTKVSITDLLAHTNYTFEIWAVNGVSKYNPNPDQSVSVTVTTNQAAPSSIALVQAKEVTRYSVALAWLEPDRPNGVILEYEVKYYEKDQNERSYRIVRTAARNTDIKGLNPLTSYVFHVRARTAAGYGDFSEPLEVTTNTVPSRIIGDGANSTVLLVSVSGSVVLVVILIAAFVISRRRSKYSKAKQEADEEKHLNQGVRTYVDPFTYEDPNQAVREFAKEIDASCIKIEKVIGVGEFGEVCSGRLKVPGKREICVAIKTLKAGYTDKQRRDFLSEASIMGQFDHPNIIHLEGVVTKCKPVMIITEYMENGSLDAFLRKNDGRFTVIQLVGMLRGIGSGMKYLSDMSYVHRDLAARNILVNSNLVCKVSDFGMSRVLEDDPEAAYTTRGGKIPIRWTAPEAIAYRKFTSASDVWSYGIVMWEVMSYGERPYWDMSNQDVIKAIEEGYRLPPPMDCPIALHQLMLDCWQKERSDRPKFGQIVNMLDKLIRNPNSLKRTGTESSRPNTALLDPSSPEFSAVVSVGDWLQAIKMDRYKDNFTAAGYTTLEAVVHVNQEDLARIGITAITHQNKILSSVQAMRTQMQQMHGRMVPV
Chain of FLT4 (P35916 25-1363): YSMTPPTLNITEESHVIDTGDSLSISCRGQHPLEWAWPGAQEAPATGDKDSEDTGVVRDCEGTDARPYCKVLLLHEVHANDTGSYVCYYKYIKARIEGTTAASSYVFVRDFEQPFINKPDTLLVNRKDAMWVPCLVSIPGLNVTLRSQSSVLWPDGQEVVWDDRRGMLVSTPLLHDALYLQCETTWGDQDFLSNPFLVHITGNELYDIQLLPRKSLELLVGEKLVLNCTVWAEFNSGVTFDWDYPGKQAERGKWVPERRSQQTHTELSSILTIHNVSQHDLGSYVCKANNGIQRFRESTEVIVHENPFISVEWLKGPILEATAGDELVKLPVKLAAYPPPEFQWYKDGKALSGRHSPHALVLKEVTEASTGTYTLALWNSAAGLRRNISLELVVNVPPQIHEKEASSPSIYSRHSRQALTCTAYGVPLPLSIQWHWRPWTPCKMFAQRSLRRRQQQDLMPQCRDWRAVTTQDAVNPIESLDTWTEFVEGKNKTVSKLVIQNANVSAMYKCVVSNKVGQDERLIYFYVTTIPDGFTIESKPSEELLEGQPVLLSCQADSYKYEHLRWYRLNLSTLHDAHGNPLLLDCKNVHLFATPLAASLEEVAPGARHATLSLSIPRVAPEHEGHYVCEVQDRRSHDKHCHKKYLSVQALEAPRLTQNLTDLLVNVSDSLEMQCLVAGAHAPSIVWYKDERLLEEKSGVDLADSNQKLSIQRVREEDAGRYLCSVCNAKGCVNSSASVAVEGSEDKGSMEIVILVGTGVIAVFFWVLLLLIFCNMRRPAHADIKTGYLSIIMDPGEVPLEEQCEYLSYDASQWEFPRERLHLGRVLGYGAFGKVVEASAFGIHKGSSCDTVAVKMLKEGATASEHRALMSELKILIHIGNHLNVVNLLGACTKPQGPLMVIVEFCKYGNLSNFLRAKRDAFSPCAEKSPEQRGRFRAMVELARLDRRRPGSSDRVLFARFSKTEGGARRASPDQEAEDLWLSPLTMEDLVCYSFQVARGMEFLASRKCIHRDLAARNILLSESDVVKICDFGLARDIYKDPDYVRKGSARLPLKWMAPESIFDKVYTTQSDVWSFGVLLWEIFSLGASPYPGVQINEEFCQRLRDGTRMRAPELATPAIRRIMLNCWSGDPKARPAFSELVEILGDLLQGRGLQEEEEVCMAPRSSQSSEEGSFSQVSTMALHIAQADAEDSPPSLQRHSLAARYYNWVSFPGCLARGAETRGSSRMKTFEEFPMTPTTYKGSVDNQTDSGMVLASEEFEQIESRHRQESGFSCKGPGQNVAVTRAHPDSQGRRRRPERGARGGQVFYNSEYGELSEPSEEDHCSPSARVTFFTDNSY
Chain of VEGF-R3 (P35916 25-1363): as above
Chain of TIE2 (Q02763 23-1124): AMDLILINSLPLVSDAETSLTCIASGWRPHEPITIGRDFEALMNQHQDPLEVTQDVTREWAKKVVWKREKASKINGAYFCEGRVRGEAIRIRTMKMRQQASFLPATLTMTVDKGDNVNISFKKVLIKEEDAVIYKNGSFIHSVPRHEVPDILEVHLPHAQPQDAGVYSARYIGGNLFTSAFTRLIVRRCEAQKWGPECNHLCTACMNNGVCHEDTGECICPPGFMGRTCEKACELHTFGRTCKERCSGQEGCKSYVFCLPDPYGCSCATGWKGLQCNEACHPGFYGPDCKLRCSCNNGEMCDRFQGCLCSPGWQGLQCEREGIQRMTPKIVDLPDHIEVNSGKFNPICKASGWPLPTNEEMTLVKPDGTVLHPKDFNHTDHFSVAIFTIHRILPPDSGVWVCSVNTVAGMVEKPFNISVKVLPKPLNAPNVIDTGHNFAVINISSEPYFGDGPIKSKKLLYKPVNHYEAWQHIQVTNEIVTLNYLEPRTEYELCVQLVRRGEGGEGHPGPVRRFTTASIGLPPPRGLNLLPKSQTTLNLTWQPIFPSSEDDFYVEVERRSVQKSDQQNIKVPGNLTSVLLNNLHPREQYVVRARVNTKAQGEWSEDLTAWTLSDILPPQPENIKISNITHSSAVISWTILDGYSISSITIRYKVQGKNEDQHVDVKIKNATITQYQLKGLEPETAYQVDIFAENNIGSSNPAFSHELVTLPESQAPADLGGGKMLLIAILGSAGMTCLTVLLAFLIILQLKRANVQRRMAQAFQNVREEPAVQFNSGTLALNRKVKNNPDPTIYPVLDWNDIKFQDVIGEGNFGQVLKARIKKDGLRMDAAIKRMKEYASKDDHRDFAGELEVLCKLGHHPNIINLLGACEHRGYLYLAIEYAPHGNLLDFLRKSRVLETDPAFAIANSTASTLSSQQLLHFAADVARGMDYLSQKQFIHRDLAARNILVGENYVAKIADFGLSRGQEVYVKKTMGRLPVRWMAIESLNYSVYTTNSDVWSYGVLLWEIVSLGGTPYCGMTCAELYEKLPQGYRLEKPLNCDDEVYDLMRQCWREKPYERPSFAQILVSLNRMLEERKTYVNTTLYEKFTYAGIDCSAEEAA

Structure (SMILES): Cc1cc(-c2ccn3c(-c4ccc(CC(=O)Nc5cccc(C(F)(F)F)c5)c(F)c4)cnc3c2)ccn1 [LY2457546]
- IC50 (EPHA5): 10.7 nM
- IC50 (RAF): 264 nM
- IC50 (EPHB1): 21.4 nM
- IC50 (KDR): 28 nM
- IC50 (EPHA1): 616 nM
- Drug-drug interactions with midazolam, tolbutamide, and dextromethorphan [1]: No consistent drug–drug interactions
- Elimination within 24 hours ([2]; AML patients, 50 mg/day orally): virtually no elimination
- Accumulation in plasma [2, 10]: Extensive accumulation
- Terminal elimination half-life [2, 10]: no terminal elimination half-life could be defined
- AUC0_24, Max [2, 11]: 41500 ng·h/mL
- AUClast, Max [2, 11]: 79200 ng·h/mL
- Clast, Max [2, 11]: 1354.06 ng/mL
- Cmax, Max [2, 11]: 2406.55 ng/mL
- Tlast, Max [2, 11]: 48 h
- Tmax, Max [2, 11]: 48 h
- AUC0_24, Min [2, 12]: 1850 ng·h/mL
- AUClast, Min [2, 12]: 1850 ng·h/mL
- Clast, Min [2, 12]: 78.459 ng/mL
- Cmax, Min [2, 12]: 105.113 ng/mL
- Tlast, Min [2, 12]: 24 h
- Tmax, Min [2, 12]: 2 h
- AUC0_24 [2, 13]: 2520 ng·h/mL and 8930 ng·h/mL and 41500 ng·h/mL and 1850 ng·h/mL and 3420 ng·h/mL
- AUClast [2, 13]: 6030 ng·h/mL and 16100 ng·h/mL and 79200 ng·h/mL and 1850 ng·h/mL and 3420 ng·h/mL
- Clast [2, 13]: 154.876 ng/mL and 302.003 ng/mL and 1354.06 ng/mL and 105.113 ng/mL and 78.459 ng/mL
- Cmax [2, 13]: 154.876 ng/mL and 604.581 ng/mL and 2406.55 ng/mL and 105.113 ng/mL and 394.238 ng/mL
- Tlast [2, 13]: 48 h and 24 h
- Tmax [2, 13]: 48 h and 2 h and 4 h and 24 h
- AUC0_24, Max ([2]; Visit 1, multiple oral doses 50 mg once daily, Max of N 3): 69100 ng·h/mL
- AUClast, Max [2, 14]: 69200 ng·h/mL
- Clast, Max [2, 14]: 2830.537 ng/mL
- Cmax, Max [2, 14]: 3812.913 ng/mL
- Tlast, Max [2, 14]: 48 h
- Tmax, Max [2, 14]: 8 h
- AUC0_24, Min ([2]; Visit 1, multiple oral doses 50 mg once daily, Min of N 3): 2320 ng·h/mL
- AUClast, Min [2, 15]: 3610 ng·h/mL
- Clast, Min [2, 15]: 28.097 ng/mL
- Cmax, Min [2, 15]: 123.44 ng/mL
- Tlast, Min [2, 15]: 8 h
- Tmax, Min [2, 15]: 0 h
- AUC0_24, Max [2, 16]: 41500 ng·h/mL
- AUClast, Max [2, 16]: 93400 ng·h/mL
- Clast, Max [2, 16]: 2190.006 ng/mL
- Cmax, Max [2, 16]: 2190.006 ng/mL
- Tlast, Max [2, 16]: 48 h
- Tmax, Max [2, 16]: 48 h
- AUC0_24, Min [2, 17]: 18500 ng·h/mL
- AUClast, Min [2, 17]: 38400 ng·h/mL
- Clast, Min [2, 17]: 708.777 ng/mL
- Cmax, Min [2, 17]: 1087.972 ng/mL
- Tlast, Min [2, 17]: 48 h
- Tmax, Min [2, 17]: 0 h
- IC50 (FLT4): 1.56 nM
- Potency relative to sunitinib in controlling leukemia growth [3]: 10 fold
- IC50 (PDGF-Rb): 25.7 nM
- IC50 (TIE2): 166 nM
- IC50 [4]: 200 nM
- IC50 (MV4-11): 0.339 nM
- IC50 (EPHB4 [5]): 39.8 nM
- QTc prolongation after Bazet and Fridericia corrections [6]: not present
- Toxicities in preclinical toxicology studies [7]: reversible bone marrow toxicity, minimal liver inflammation, reversible physeal dysplasia
- IC50 (VEGF-R3): 34.1 nM
- IC50 (EPHB4 [8]): 9.1 nM
- IC50 [9]: 41.4 nM
- IC50 (EPHA4): 157 nM
- IC50 (cKIT): 73.8 nM
